Experimental data collected from several papers.
Each line is one published result; the experiments were not run side by side.
Target: Cholinesterase (BCHE, Homo sapiens, UniProt P06276)
Read-out: enzyme activity
Action: inhibitor

`C=CCn1c2cc(OC(=O)CCCCN3CCN(Cc4ccc(F)cc4)CC3)ccc2c2ccnc(C)c21` gave an IC50 of 584 nM (Ellman).
With `Cc1ccc(S(=O)(=O)n2cc(Br)c(=O)[nH]c2=O)cc1` the IC50 was 137 nM (Ellman).
`C=CCn1c2cc(OC(=O)CCCCCN3CCN(Cc4ccccc4)CC3)ccc2c2ccnc(C)c21` gave an IC50 of 464 nM (Ellman).
For `Clc1ccc(Nc2nc3ccccc3c3[nH]c(C4CCCCC4)nc23)cc1Cl`, the IC50 was 4910 nM.
For `C#CCN(C)c1nc(NCCCC2CCN(Cc3ccccc3)CC2)c(C#N)cc1C#N`, the IC50 was 1680 nM (Ellman).
`C=CCn1c2cc(OC(=O)CCCCN3CCN(Cc4ccc(Cl)cc4)CC3)ccc2c2ccnc(C)c21` gave an IC50 of 674 nM (Ellman).
`CC(C)(C)c1ccc(OP(=O)(Oc2ccc(C(C)(C)C)cc2)Oc2ccc(C(C)(C)C)cc2)cc1` has an IC50 of greater than 20 µg/mL (liver microsomes).
For `O=c1[nH]cc(CO)c(=O)[nH]1`, the IC50 was 443 nM (Ellman).
With `CC(C)c1ccc(OP(=O)(Oc2ccc(C(C)C)cc2)Oc2ccc(C(C)C)cc2)cc1` the IC50 was greater than 20 µg/mL (liver microsomes).
`C=CCn1c2cc(OC(=O)CCCCN3CCN(Cc4ccc(C)cc4)CC3)ccc2c2ccnc(C)c21` gave an IC50 of 581 nM (Ellman).
`O=c1[nH]cc(Br)c(=O)[nH]1` gave an IC50 of 292 nM (Ellman).
`CC(C)(C)c1ccccc1OP(=O)(Oc1ccccc1C(C)(C)C)Oc1ccccc1C(C)(C)C` has an IC50 of greater than 20 µg/mL (liver microsomes).
